Usually IC50 stands for the concentration needed to halve the response being measured. Read a high IC50 as a need for much substance. As a reminder, the inhibition in vivo is the drop in the measured response relative to a control, in per cent. Low values mean little suppression, high ones strong suppression. Broadly, the GI50 is the concentration that inhibits growth by half. A high value points to less potent growth inhibition.

For test [1], the target named is T1, Protein farnesyltransferase (Homo sapiens, UniProt P49354+P49356). The experiment in a line: Inhibition of farnesyltransferase activity against K-Ras. The test is classed as protein-complex assay. An outline of the steps: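 K-Ras used as acceptor substrate with FTase (16.6 nM) and [3H]FPP plus serially diluted inhibitor, 30 min at 37 °C, in HEPES pH 7.4 buffer with Mg2+, Zn2+, KCl, octylglucoside and DTT. Stopped with acidic ethanol, then filter binding and scintillation counting of labeled K-Ras. IC50 is 50% reduction of [3H]FPP transfer; mean of three determinations.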

The target in test [2] is Geranylgeranyl transferase type I (Homo sapiens, UniProt P49354+P53609). The experiment in a line: Inhibition of Geranylgeranyl transferase type I. The test is classed as protein-complex assay.
Test [3] deals with T1, Protein farnesyltransferase. The test is described as follows: Inhibition of farnesyltransferase activity against H-Ras. The test is classed as protein-complex assay. Put shortly:
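FTase (16.6 nM) incubated 30 min at 37 °C with H-Ras substrate, [3H]farnesyl pyrophosphate and serially diluted compound. Buffer: 50 mM HEPES pH 7.4, KCl, MgCl2, ZnCl2, 0.5% N-octylglucoside, 10 mM DTT. Reactions quenched with 10% HCl in ethanol. Farnesylated Ras captured on glass-fiber filters and scintillation counted. IC50 is the concentration halving [3H]FPP incorporation; mean of three experiments.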

Test [4] deals with HCT-116. The test is described as follows: Percent inhibition of tumor growth relative to control tumors in tumor xenograft nude mice against HCT116 at a dose of 60 mg/kg, bid on day 21;p<0.001. The test is classed as functional, Homo sapiens. Particulars: Mus musculus, HCT-116, 504 h. Put shortly:
(§1)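 Female athymic BALB/c nu/nu mice, 5–7 weeks old, acclimated ≥1 week, inoculated s.c. intrascapularly with 10^7 tumor cells. Tumour volume measured in three dimensions every three days as 1/6·π·L·W·H. At ~100 mm3 mice randomised, 8 per group (Day 0). Dosing by gastric gavage twice daily from Day 1 for 21 days; vehicle 0.9% saline. Ulcerated tumours excluded; Student's t-test.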

A further test relates to T-24. The test is described as follows: Inhibition of anchorage independent growth of human tumor cell line T24 H-ras-transformed in soft agar. The format is functional. An outline of the steps: (§2)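 Cells adapted 2–3 days in DMEM + 10% FBS after thawing. Bottom layer 0.5% agar with DMEM/FBS and compound; top layer 0.33% agar with compound, cells at 2–5×10^3 cells/mL. Colonies counted by microscope after two weeks in humidified CO2 incubator. GI50 from plot of % colony growth versus log10 concentration for each cell line.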

In test [5] the test system is EJ. The experiment in a line: Percent inhibition of tumor growth relative to control tumors in tumor xenograft nude mice against EJ at a dose of 20 mg/kg, bid on day 15;p<0.001. The format is functional, Homo sapiens. The following applies: Mus musculus, 360 h. Put shortly:
as §1

The test system of test [6] is HCT-116. The experiment in a line: Percent inhibition of tumor growth relative to control tumors in tumor xenograft nude mice against HCT116 at a dose of 40 mg/kg, bid on day 21;p<0.001. The test is classed as functional, Homo sapiens. Particulars: Mus musculus, HCT-116, 504 h. Put shortly: as §1
Another test has as its system HT-29. The test is described as follows: Inhibition of anchorage independent growth of human tumor cell line HT-29 K-ras-transformed in soft agar. The test is classed as functional. An outline of the steps: as §2
Test [7] deals with HCT-116. The test is described as follows: Inhibition of anchorage independent growth of human tumor cell line HCT116 K-ras-transformed in soft agar. The format is functional. An outline of the steps: as §2
The test system of the next test is A549. The experiment in a line: Inhibition of anchorage independent growth of human tumor cell line A549 K-ras-transformed in soft agar. The test is classed as functional. Put shortly: as §2
Test [8] has as its system EJ. The experiment in a line: Inhibition of anchorage independent growth of human tumor cell line EJ H-ras-transformed in soft agar. The test is classed as functional. Put shortly: as §2
In test [9] the test system is EJ. The experiment in a line: Percent inhibition of tumor growth relative to control tumors in tumor xenograft nude mice (with p<0.001 compared to control) against EJ at a dose of 40 mg/kg, bid on day 15;Regression. The test is classed as functional, organism-based. Set-up: dose 40 mg/kg. The following applies: Homo sapiens. Put shortly:
as §1

Test [10] relates to EJ. The test is described as follows: Percent inhibition of tumor growth relative to control tumors in tumor xenograft nude mice (with p<0.001 compared to control) against EJ at a dose of 60 mg/kg, bid on day 15;Regression. Set-up: dose 60 mg/kg. The following applies: Homo sapiens. The format is functional, organism-based. An outline of the steps:
as §1

`O=C(c1cn(Cc2c[nH]cn2)cc1-c1cccc2ccccc12)N1CCOCC1` returned an IC50 in test [1] of 1830 nM.
For the compound `COCCN(C)C(=O)c1cn(Cc2cncn2Cc2ccc3c(c2)OCO3)cc1-c1cccc2ccccc12`, half-maximal inhibition in test [2] (IC50) was put at 10000 nM.
On to `Cn1cncc1Cn1cc(C(=O)N2CCOCC2)c(-c2cccc3ccccc23)c1`, for which the IC50 in test [1] is 100 nM; in [3] it was 3 nM; in [2], greater than 100000 nM.
As to `CN1CCN(C(=O)c2cn(Cc3cncn3Cc3ccc4c(c3)OCO4)cc2-c2cccc3ccccc23)CC1` [listing 1 of 3 here], the IC50 amounted to 0.9 nM in test [3] and 16000 nM in test [2].
Compound `CN1CCN(C(=O)c2cn(Cc3cncn3Cc3ccc4c(c3)OCO4)cc2-c2cccc3ccccc23)CC1` [listing 2 of 3 here] had an inhibition in vivo at 60 mg/kg in the test on HCT-116 [4] of 55%. For the same compound, the GI50 worked out at 0.45 nM with T-24; 4.5 nM in the test with HT-29; 17.6 nM with HCT-116 [7]; 1.2 nM in the test with A549; 0.56 nM with EJ [8]. The inhibition in vivo at 20 mg/kg in the test with EJ [5] came to 78%. Besides, the inhibition in vivo at 40 mg/kg in the test on HCT-116 [6] is 43%.
`O=C(c1cn(Cc2cnc[nH]2)cc1-c1ccccc1)N1CCOCC1` displayed an IC50 in [3] of 2000 nM.
Consider `O=C(c1cn(Cc2cncn2Cc2ccccc2)cc1-c1cccc2ccccc12)N1CCOCC1`, for which the IC50 was found to be 2.1 nM in test [1] and 1.5 nM in test [3].
In test [3], `CCOC(=O)c1cn(Cc2c[nH]cn2)cc1-c1cccc2ccccc12` displayed an IC50 of 500 nM.
In the case of `CN1CCN(C(=O)c2cn(Cc3cncn3Cc3ccc4c(c3)OCO4)cc2-c2cccc3ccccc23)CC1` [listing 3 of 3 here], the inhibition entry in the test on EJ [9] and in the test with EJ [10] was “Regression” each time.
Take `O=C(c1cn(Cc2cncn2Cc2ccc3c(c2)OCO3)cc1-c1cccc2ccccc12)N1CCOCC1`: the IC50 is 0.9 nM in [3] and 12000 nM in [2].
